From PMC12120886 (Plant Biotechnology Journal, 2025)

Key:
STpGMAS = biological target: T1, STpGMAS (Tanacetum parthenium, UniProt F8UL80); test: GC-MS of germacrene A from yeast expressing the synthase with ERG20; type: cell-based; settings: S. cerevisiae JCR27, endogenous FPP
T1 sequence (F8UL80 1-559): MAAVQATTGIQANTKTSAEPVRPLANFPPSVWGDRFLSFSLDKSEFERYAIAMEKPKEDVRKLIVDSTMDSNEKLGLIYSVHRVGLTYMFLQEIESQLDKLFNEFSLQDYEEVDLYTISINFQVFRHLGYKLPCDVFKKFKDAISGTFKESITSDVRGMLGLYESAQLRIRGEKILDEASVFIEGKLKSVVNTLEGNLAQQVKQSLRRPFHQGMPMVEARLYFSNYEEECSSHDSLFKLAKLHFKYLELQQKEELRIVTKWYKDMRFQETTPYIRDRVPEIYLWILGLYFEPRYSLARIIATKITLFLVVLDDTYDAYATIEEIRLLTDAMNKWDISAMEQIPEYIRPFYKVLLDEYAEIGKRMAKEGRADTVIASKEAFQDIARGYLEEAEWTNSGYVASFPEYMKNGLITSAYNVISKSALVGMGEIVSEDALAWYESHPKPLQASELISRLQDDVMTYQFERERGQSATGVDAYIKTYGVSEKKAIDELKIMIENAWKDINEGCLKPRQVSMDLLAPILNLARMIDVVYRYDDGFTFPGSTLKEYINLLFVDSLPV

LsLTC2 = biological target: T2, LsLTC2 (Lactuca sativa, UniProt Q8S3A5); test: as above; type: cell-based; settings: S. cerevisiae JCR27, endogenous FPP
T2 sequence (Q8S3A5 1-557): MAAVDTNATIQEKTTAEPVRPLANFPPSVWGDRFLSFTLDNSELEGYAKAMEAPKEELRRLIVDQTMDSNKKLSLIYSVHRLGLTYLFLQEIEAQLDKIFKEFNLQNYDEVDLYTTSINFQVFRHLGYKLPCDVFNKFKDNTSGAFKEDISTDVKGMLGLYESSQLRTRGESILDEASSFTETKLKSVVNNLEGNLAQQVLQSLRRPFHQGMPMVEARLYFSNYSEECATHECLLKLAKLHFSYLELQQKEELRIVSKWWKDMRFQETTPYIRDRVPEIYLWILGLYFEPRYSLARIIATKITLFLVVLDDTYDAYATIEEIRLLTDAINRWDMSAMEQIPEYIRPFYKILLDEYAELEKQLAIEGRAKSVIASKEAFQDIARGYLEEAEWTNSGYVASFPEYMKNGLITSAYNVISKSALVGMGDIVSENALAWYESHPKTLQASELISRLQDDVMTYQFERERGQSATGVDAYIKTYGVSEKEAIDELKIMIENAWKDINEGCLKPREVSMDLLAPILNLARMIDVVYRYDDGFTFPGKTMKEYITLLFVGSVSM

LcTPS3 = test: malachite green phosphate-release assay, Michaelis-Menten fit; type: biochemical, Liriodendron chinense; settings: 5 mM MgCl2, 50 mM MOPS pH 7.0 (optimum printed as pH 7.5), 35 °C, FPP 0-25 μM
In short: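 Recombinant His-tagged enzyme was expressed from pET-28a(+) in E. coli BL21(DE3) pLysS, induced with 1 mM IPTG at 16 °C for 16 h, and bead-purified. FPP (0–25 μM) was reacted with 5 mM MgCl2 in 50 mM MOPS pH 7.0 at 35 °C for 15 min. Phosphatase-released phosphate was read by malachite green at 620 nm. Km came from a Michaelis–Menten fit of initial velocity versus [FPP].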

CC(C)=CCC/C(C)=C/CC/C(C)=C/COP(=O)(O)OP(=O)(O)O [FPP]
GC-MS of germacrene A from yeast expressing the synthase with ERG20 (STpGMAS): co‐expressed LcTPS3, NPGAS, LsLTC2 and STpGMAS with a yeast–derived farnesyl diphosphate synthase (EGR20) | GC-MS of germacrene A from yeast expressing the synthase with ERG20 (LsLTC2): co‐expressed LcTPS3, NPGAS, LsLTC2 and STpGMAS with a yeast–derived farnesyl diphosphate synthase (EGR20) | Km (LcTPS3): 17.7 ± 0.47 µM
